Data from ChEMBL document CHEMBL1135509 (J Med Chem, 2002).
pKi: −log10 of the molar value.

Legend:
[1] = molecular target: T1, Sodium-dependent dopamine transporter (Rattus norvegicus, UniProt P23977); assay: 373 Ability to inhibit high affinity uptake of [3H]DA using rat nerve endings obtained from brain regions enriched in dopamine transporter
Summary of the method: (§1)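 Reuptake inhibition reported as Ki; values are mean ± standard error of at least three experiments.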

[2] = molecular target: Norepinephrine transporter (Rattus norvegicus, UniProt Q9WTR4); assay: Inhibition of high affinity uptake of [3H]NE by norepinephrine transporter in nerve endings obtained from rat brain.; summary of the method: as §1
Norepinephrine transporter, sequence (Q9WTR4 whole entry): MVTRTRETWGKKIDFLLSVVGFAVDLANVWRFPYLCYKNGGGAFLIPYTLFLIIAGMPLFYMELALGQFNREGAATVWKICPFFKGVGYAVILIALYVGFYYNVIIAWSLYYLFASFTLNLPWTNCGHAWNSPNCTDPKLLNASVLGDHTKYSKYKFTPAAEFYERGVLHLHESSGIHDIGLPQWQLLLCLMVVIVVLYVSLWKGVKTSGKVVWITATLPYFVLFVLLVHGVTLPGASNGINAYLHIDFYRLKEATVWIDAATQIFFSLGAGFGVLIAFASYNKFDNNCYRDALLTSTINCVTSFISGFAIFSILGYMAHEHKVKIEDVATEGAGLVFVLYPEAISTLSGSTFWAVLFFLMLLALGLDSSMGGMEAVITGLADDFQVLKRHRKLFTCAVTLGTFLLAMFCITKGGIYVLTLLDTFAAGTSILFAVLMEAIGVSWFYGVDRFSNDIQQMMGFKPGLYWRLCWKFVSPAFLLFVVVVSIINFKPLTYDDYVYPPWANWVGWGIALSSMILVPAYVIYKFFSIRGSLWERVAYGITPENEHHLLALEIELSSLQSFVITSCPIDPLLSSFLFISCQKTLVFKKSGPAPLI

[3] = molecular target: Monoamine transporters; serotonin & dopamine (Rattus norvegicus) (UniProt P31652+P23977); assay: Ratio of Ki at 5-HT transporter and Ki at dopamine transporter.; assay type: protein assay
Monoamine transporters; serotonin & dopamine (Rattus norvegicus), sequence (P23977 whole entry, looked up): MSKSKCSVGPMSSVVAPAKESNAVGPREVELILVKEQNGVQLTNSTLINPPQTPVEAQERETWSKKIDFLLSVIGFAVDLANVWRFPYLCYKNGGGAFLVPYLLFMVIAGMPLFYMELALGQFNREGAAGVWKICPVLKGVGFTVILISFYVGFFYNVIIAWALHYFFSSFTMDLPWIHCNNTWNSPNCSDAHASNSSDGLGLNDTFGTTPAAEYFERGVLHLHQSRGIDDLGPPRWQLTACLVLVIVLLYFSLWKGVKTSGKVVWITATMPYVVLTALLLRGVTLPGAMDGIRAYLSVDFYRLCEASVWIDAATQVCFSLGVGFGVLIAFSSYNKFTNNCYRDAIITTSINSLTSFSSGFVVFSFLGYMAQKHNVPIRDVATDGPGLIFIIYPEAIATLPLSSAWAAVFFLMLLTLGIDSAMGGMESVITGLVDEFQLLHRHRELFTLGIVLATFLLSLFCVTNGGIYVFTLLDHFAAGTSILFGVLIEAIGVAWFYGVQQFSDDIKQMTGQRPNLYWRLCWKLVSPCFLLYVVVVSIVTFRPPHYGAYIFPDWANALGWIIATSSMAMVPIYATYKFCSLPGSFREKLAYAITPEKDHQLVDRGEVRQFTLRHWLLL
Monoamine transporters; serotonin & dopamine (Rattus norvegicus), sequence (P31652 whole entry, looked up): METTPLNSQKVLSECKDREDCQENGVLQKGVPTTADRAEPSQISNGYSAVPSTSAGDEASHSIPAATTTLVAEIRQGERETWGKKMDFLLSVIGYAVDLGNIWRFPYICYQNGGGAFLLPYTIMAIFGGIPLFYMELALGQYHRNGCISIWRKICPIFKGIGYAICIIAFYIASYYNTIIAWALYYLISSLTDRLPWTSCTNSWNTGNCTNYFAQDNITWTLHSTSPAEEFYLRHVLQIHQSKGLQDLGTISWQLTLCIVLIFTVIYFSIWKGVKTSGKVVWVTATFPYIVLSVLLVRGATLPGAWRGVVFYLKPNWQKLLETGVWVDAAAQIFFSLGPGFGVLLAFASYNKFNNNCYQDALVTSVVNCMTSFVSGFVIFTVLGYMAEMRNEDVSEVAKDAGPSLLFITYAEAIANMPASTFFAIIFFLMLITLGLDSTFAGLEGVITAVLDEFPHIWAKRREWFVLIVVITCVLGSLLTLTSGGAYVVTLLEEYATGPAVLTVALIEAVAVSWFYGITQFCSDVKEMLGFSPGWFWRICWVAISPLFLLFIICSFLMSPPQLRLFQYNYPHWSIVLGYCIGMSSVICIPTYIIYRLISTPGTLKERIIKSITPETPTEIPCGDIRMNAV
Summary of the method: (§2)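 Selectivity ratio calculated from Ki values measured in the monoamine reuptake assays, each Ki being the mean ± standard error of at least three experiments.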

[4] = molecular target: Monoamine transporters; Norepininephrine & dopamine (Rattus norvegicus) (UniProt P23977+Q9WTR4); assay: Ratio of Ki at norepinephrine transporter and Ki at dopamine transporter.; assay type: protein assay; summary of the method: as §2
[5] = molecular target: Monoamine transporters; Norepinephrine & serotonin (Rattus norvegicus) (UniProt P31652+Q9WTR4); assay: Ratio of Ki at norepinephrine transporter and Ki at 5-HT transporter.; assay type: protein assay; summary of the method: as §2
[6] = molecular target: Sodium-dependent serotonin transporter (Rattus norvegicus, UniProt P31652); assay: Inhibition of high affinity uptake of [3H]5-HT by serotonin transporter in nerve endings obtained from rat brain.; summary of the method: as §1
Sodium-dependent serotonin transporter, sequence (P31652 whole entry): as the sequence (P31652 whole entry, looked up) above

[7] = molecular target: T1, Sodium-dependent dopamine transporter; assay: Inhibition of high affinity uptake of [3H]-DA by dopamine transporter in nerve endings obtained from rat brain.; summary of the method: as §1

T1 sequence (P23977 whole entry): as the sequence (P23977 whole entry, looked up) above

## Cc1noc(C2CNCC[C@@H]2c2ccc(Cl)cc2)n1 (some centres not stated)
[1]
  pKi: 6.72
[2]
  pKi: 7.47
[3]
  Ratio: 1.97
[4]
  Ratio: 0.18
[5]
  Ratio: 0.09
[6]
  pKi: 6.43

## COC(=O)C1CN(C(C)=O)CC[C@@H]1c1ccc(Cl)cc1 (some centres not stated)
[7]
  pKi: < 5.00
[2]
  pKi: < 5.00
[6]
  pKi: < 5.00

## COC(=O)C1CN(S(=O)(=O)c2ccccc2)CC[C@@H]1c1ccc(Cl)cc1 (some centres not stated)
[2]
  pKi: 4.79
[3]
  Ratio: 1.85
[4]
  Ratio: 0.83
[5]
  Ratio: 0.45
[6]
  pKi: 4.44

## OCC1CNCC[C@@H]1c1ccc(Cl)cc1 (some centres not stated)
[7]
  pKi: 6.08
[2]
  pKi: 7.16
[3]
  Ratio: 0.29
[4]
  Ratio: 0.08
[5]
  Ratio: 0.29
[6]
  pKi: 6.62

## COC(=O)C1CNCC[C@@H]1c1ccc(Cl)cc1 (some centres not stated)
[7]
  pKi: 6.55
[2]
  pKi: 8.10
[3]
  Ratio: 1.56
[4]
  Ratio: 0.03
[5]
  Ratio: 0.02
[6]
  pKi: 6.36

## COC(=O)C1CN(CCCF)CC[C@@H]1c1ccc(Cl)cc1 (some centres not stated)
[7]
  pKi: 5.37
[2]
  pKi: 6.47
[3]
  Ratio: > 2.3
[4]
  Ratio: 0.08
[5]
  Ratio: < 0.03
[6]
  pKi: < 5.00

## COC(=O)[C@@H]1CN(Cc2ccccc2)CC[C@@H]1c1ccc(Cl)cc1
[7]
  pKi: 5.48
[2]
  pKi: 5.53
[3]
  Ratio: 0.67
[4]
  Ratio: 0.91
[5]
  Ratio: 1.36
[6]
  pKi: 5.66

## COC(=O)C1CN(C(C)C)CC[C@@H]1c1ccc(Cl)cc1 (some centres not stated)
[7]
  pKi: 5.16
[2]
  pKi: 5.74
[3]
  Ratio: 0.54
[4]
  Ratio: 0.26
[5]
  Ratio: 0.49
[6]
  pKi: 5.43

## Cc1noc(C2CN(C)CC[C@@H]2c2ccc(Cl)cc2)n1 (some centres not stated)
[7]
  pKi: 6.73
[2]
  pKi: 6.59
[3]
  Ratio: 31.8
[4]
  Ratio: 1.37
[5]
  Ratio: 0.04
[6]
  pKi: 5.22

## COC(=O)[C@@H]1CN(CCc2ccccc2)CC[C@@H]1c1ccc(Cl)cc1
[7]
  pKi: 5.99
[2]
  pKi: 6.63
[3]
  Ratio: 1.84
[4]
  Ratio: 0.23
[5]
  Ratio: 0.12
[6]
  pKi: 5.73

## COC(=O)C1CN(CCCCl)CC[C@@H]1c1ccc(Cl)cc1 (some centres not stated)
[7]
  pKi: 5.50
[2]
  pKi: 6.36
[3]
  Ratio: > 3.17
[4]
  Ratio: 0.14
[5]
  Ratio: < 0.04
[6]
  pKi: < 5.00

## COC(=O)C1CN(CCCc2ccccc2)CC[C@@H]1c1ccc(Cl)cc1 (some centres not stated)
[7]
  pKi: 6.09
[2]
  pKi: 6.31
[3]
  Ratio: 4.04
[4]
  Ratio: 0.6
[5]
  Ratio: 0.15
[6]
  pKi: 5.49

## CN1CC[C@H](c2ccc(Cl)cc2)[C@@H](CO)C1
[7]
  pKi: 6.30
[2]
  pKi: 6.70
[3]
  Ratio: 3.12
[4]
  Ratio: 0.4
[5]
  Ratio: 0.13
[6]
  pKi: 5.81

## CCOC(=O)CCN1CC[C@H](c2ccc(Cl)cc2)C(C(=O)OC)C1 (some centres not stated)
[7]
  pKi: < 5.00
[2]
  pKi: 5.68
[4]
  Ratio: < 0.21
[5]
  Ratio: < 0.21
[6]
  pKi: < 5.00

## COC(=O)C1CN(CCC(c2ccccc2)c2ccccc2)CC[C@@H]1c1ccc(Cl)cc1 (some centres not stated)
[7]
  pKi: 5.37
[2]
  pKi: 5.36
[3]
  Ratio: 0.63
[4]
  Ratio: 1.01
[5]
  Ratio: 1.61
[6]
  pKi: 5.57

## COC(=O)[C@H]1CN(CCc2ccccc2)CC[C@@H]1c1ccc(Cl)cc1
[7]
  pKi: 5.97
[2]
  pKi: 6.85
[3]
  Ratio: 2.68
[4]
  Ratio: 0.13
[5]
  Ratio: 0.05
[6]
  pKi: 5.54

## COC(=O)C1CN(Cc2ccc(O)cc2)CC[C@@H]1c1ccc(Cl)cc1 (some centres not stated)
[7]
  pKi: 5.79
[2]
  pKi: 5.97
[3]
  Ratio: 1.64
[4]
  Ratio: 0.67
[5]
  Ratio: 0.41
[6]
  pKi: 5.58
